Bioassay records deposited in PubChem by The Scripps Research Institute Molecular Screening Center.
OX1R antag-1 – OX1R (HCRTR1) antagonists, primary screen, fluorescence, CHO/OX1R cells, Fluo-8 calcium, orexin A; Orexin/Hypocretin receptor type 1 (Homo sapiens), O43613; Fluo-8 calcium fluorescence; inhibition, % at 5 µM; 330,000 compounds, 0.43% hits;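 active = inhibition above its plate's threshold, mean inhibition of all tested compounds on the plate plus 3 SD, cut at about 37% in these data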;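 note: 0% = orexin A challenge wells and 100% = SB-334867-A antagonist wells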
GalR3 antagonist – GalR3 antagonists in HEK293 cells, primary screen, cell-based, fluorescence readout. Galanin receptor type 3 (Homo sapiens), O60755. HEK293 GalR3-CNG cAMP membrane potential fluorescence; galR3 body fused to GalR1 C-terminus. inhibition, % at 3 µM. 360,000 compounds, 0.44% hits. AID 651719, 2012;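 active = inhibition above the screen-wide average plus 3 SD, cut at about 13% in these data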;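 note: forskolin and galanin both at EC90 stimulate the cells; cAMP rise reported by CNG channel membrane potential dye signal; 0% = forskolin plus galanin with DMSO and 100% = forskolin alone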
Target sequence (O60755 1-299 limits assumed): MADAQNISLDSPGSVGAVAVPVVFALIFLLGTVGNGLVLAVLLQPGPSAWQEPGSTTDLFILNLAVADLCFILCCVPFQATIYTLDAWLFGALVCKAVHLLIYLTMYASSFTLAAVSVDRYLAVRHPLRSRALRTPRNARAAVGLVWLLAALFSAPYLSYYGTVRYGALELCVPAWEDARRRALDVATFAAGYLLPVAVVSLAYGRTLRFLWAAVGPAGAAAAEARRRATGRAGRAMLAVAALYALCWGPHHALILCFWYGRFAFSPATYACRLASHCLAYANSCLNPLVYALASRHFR
TAAR1 antagonist – human TAAR1 antagonists, primary screen, Fluo-8 calcium fluorescence, CHO RD-HGA16 cells | Trace amine-associated receptor 1 (Homo sapiens), Q96RJ0 | antagonist | inhibition, % at 3 µM | 360,000 compounds, 1.5% hits;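 active = inhibition above a per-plate cutoff, the mean inhibition of test compounds on that plate plus 3 SD, cut at about 49% in these data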;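 note: 0% = DMSO plus EC80 beta-PEA response and 100% = DMSO alone without agonist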
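Test system: RD-HGA16 CHO cells with stable hTAAR1 and Gα16 / Probe or stimulus: EC80 β-phenethylamine stimulus / Times: seeding 17-24 h prior, 75-min 37 °C, 30-min RT dye loading / Detection: Fluo-8 calcium-sensitive fluorescence / Read-out basis: % inhibition scaled between DMSO and EC80 PEA controls / Repeats: singlicate, one well per test compound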
CHO parental Ca – ATP-evoked calcium signal inhibitors, parental CHO, primary screen, counter-screen for OX1R antagonist project, cell-based, fluorescence, Fluo-8 calcium dye; parental CHO-K1, ATP-induced calcium, Fluo-8 fluorescence; inhibition, % at 5.6 µM; 330,000 compounds, 0.63% hits;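 active = inhibition above that plate's mean sample inhibition plus 3 SD, cut at about 26% in these data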;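 note: 0% = ATP-challenged DMSO wells and 100% = DMSO wells without ATP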
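Material: parental CHO cells / Compound: single nominal dose of 5.6 µM per compound / Signal: Fluo-8 fluorescence / Replicates: singlicate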
OX1R antag-2 – antagonists of human orexin 1 receptor (OX1R); AID 485270, 2010; OX1R-expressing cells, FRET antagonist read-out; Orexin/Hypocretin receptor type 1 (Homo sapiens), O43613; 330,000 compounds, 1.8% hits; inhibition, % at 6.6 µM; in the data active = inhibition mostly above about 38%, no sharp cut-off; inactive = mostly below about 40%;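 note: 0% = agonist challenge alone and 100% = reference antagonist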
TAAR1 ag – human TAAR1 agonists, primary screen, Fluo-8 calcium fluorescence, CHO RD-HGA16 cells; vehicle wells 0%, saturating PEA agonist 100%; activation, % at 3 µM; 360,000 compounds, 0.99% hits;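 active = activation above the mean activation of all test compounds in the run plus 3 SD, cut at about 38% in these data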
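Assay system – CHO-derived RD-HGA16 cells with stable Gα16 and human TAAR1 · Compound dosing – one-point dosing at 3 µM (nominal) · Incubation – 17-24 h seeding, 75 min 37 °C dye, 30 min RT · Measured by – kinetic Fluo-8 calcium fluorescence · Control set – DMSO vehicle as 0%, PEA at EC100 as 100% · Repeats – single well for each compound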
OX1R Ca confirm – OX1R (HCRTR1) antagonists, confirmation, fluorescence, CHO/OX1R cells, Fluo-8 calcium, orexin A. orexin A calcium Fluo-8 fluorescence. inhibition, % at 5 µM. shares compounds with OX1R antag-1. AID 492963, 2010. 1,100 compounds, 38% hits; in the data active = inhibition above about 29%;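 note: 0% = agonist challenge alone and 100% = reference antagonist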
CHO Ca counter – ATP-evoked calcium inhibition in parental CHO, counter-screen for OX1R antagonist project, cell-based, fluorescence, CHO-K1, triplicate; inhibition, % at 5.6 µM; 1,100 compounds, 9.3% hits; shares compounds with OX1R antag-1; ATP-induced calcium, Fluo-8 fluorescence;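 active = inhibition above a per-plate limit, the mean inhibition of that plate's test compounds plus 3 SD, cut at about 25% in these data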;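 note: 0% = ATP challenge with DMSO and 100% = DMSO without ATP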
An asterisk follows results filed as active; . = no result shown. This is a sample that favours compounds with a hit; in the whole collection about 4.3% have one here.

SMILES	OX1R antag-1	GalR3 antagonist	TAAR1 antagonist	CHO parental Ca	OX1R antag-2	TAAR1 ag	others
CCCCn1c(=O)[nH]c2nc3cc(N)ccc3nc2c1=O	60.6*	-2.2	24.3	36.1	38.8	27.9	OX1R Ca confirm=34.7*;CHO Ca counter=28.6*
CC(C)(C)c1cc2nc(N)nc(N)n2n1	49.7*	-0.4	-5.8	-12.4	-5.1	1.4	OX1R Ca confirm=6.5;CHO Ca counter=5.0
C[C@H]1CN([C@@H](C)CO)C(=O)c2cc(NC(=O)C3CCCCC3)ccc2O[C@H]1CN(C)C(=O)Nc1ccc2c(c1)OCO2	-7.5	-1.6	1.5	-1.6	1.2	4.4
Cc1cccc(OCC(=O)Nc2ccc(N3CCN(C(=O)c4ccco4)CC3)cc2)c1	52.6*	8.2	56.2*	14.7	20.1	16.1	OX1R Ca confirm=49.7*;CHO Ca counter=51.3*
CCN1CCc2c(sc(NC(=O)Cc3ccccc3)c2C(N)=O)C1	-5.8	.	-40.8	0.7	1.1	15.9
CC(=O)c1ccc(NC(=O)c2ccc3nc(C)sc3c2)cc1	0.8	-1.9	13.8	-11.6	60.9*	2.6
CC(=O)NC1CCCc2c1cnn2-c1ccc(C(C)(C)C)cc1 (stereo not drawn)	-2.9	-4.8	-13.3	3.1	7.8	3.9
COc1ccccc1Cn1c(C)c(C(=O)NCc2cccc(C)c2)sc1=O	.	-3.2	-28.0	.	.	2.5
O=C(Nc1cccc(S(=O)(=O)NC2=NCCCCC2)c1)c1cc(-c2ccccc2Cl)nc2ccccc12	-19.2	-1.1	39.9	-20.5	14.7	11.2
CCCOc1ccc(Cl)cc1/C=C1/C(=O)ON=C1C	-4.0	-11.9	-18.2	-1.9	-3.4	0.6
CCN1C(=O)c2ccccc2S(=O)c2ccc(C(=O)N3CCOCC3)cc21 (stereo not drawn)	-7.8	-2.8	1.8	7.1	8.3	-0.4
[O-][n+]1onc2c1CCc1nnccc1-2	-7.3	-4.7	11.4	-1.9	19.5	5.9
O=S1(=O)c2ccc(Br)cc2N2CC[C@H](C2)N1Cc1ccc(Cl)cc1	.	-7.7	-5.9	.	.	1.2
COc1cc(NC(=S)NCc2ccco2)cc(OC)c1OC	76.7*	0.0	-13.5	-8.7	12.7	2.1	OX1R Ca confirm=-4.8;CHO Ca counter=-8.1
COc1ccc(C2C(C(=O)c3ccccc3)N3c4ccccc4C=CC3C2[N+](=O)[O-])cc1 (stereo not drawn)	.	-2.8	19.2	.	.	42.7*
CNc1cc(CSC)nc(SCc2ccc(Cl)cc2Cl)n1	53.0*	-2.8	10.7	-11.9	36.0	14.5	OX1R Ca confirm=3.5;CHO Ca counter=-9.2
Cc1cc(NC(=O)Cc2cn(C)c3ccccc23)ccc1Nc1cccnc1	.	-6.1	-6.2	.	.	0.3
Cc1ccc(C(=O)CC(=O)c2ccc(C)cc2O)cc1	.	-5.3	-32.4	.	.	1.7
O=c1[nH]c(SCc2ccc(OC(F)(F)F)cc2)nc2c1CCC2	.	-3.3	-12.7	.	.	5.6
Cn1c(=O)cc2c3c(c(N4CCCCC4)ccc31)C(=O)c1ccccc1-2	-25.5	0.8	4.5	-11.4	13.7	-0.1
CC1CCC/C(=N\NC(=S)Nc2ccccc2)C1 (stereo not drawn)	33.1	-0.3	13.8	-9.6	10.5	-0.6	OX1R Ca confirm=-2.0;CHO Ca counter=-8.2
